Converted amounts (≈) assume the structure as drawn.
Key:
Assay type in all cases: functional, Salmonella enterica subsp. enterica serovar Typhimurium
Salmonella typhimurium [1] = experiment: Antimicrobial activity against Salmonella enterica serovar Typhimurium S21
Outline: (§1)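 MICs measured by broth microdilution on the Sensititre automated system and interpreted by CLSI broth microdilution standards. Ciprofloxacin was also tested by agar dilution, widening the range to 0.0075–128 μg/ml. Quality control strains were E. coli ATCC 25922 and 35218, E. faecalis ATCC 29212, S. aureus ATCC 29213 and P. aeruginosa ATCC 27853.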

Salmonella typhimurium [2] = experiment: Antimicrobial activity against Salmonella enterica serovar Typhimurium S21 gyrA+; outline: as §1
Salmonella typhimurium [3] = experiment: Antimicrobial activity against Salmonella enterica serovar Typhimurium S21 acrAB::Kan
Outline: (§2)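 MICs by automated broth microdilution panels, interpreted to CLSI broth microdilution standards. Ciprofloxacin additionally tested by agar dilution across 0.0075 to 128 μg/ml. Quality control strains: E. coli ATCC 25922 and 35218, Enterococcus faecalis ATCC 29212, S. aureus ATCC 29213, P. aeruginosa ATCC 27853. Test strains are kanamycin-marked deletion mutants of ground-beef isolate S21.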

Salmonella typhimurium [4] = experiment: Antimicrobial activity against Salmonella enterica serovar Typhimurium S21 tolC::Kan; outline: as §2
Salmonella typhimurium [5] = experiment: Antimicrobial activity against Salmonella enterica serovar Typhimurium S21-1 GyrA S83F mutant; outline: as §1
Salmonella typhimurium [6] = experiment: Antimicrobial activity against Salmonella enterica serovar Typhimurium S21-1 gyrA+; outline: as §1
Salmonella typhimurium [7] = experiment: Antimicrobial activity against Salmonella enterica serovar Typhimurium GyrA S21-1 acrAB::Kan with GyrA S83F mutation; outline: as §1
Salmonella typhimurium [8] = experiment: Antimicrobial activity against Salmonella enterica serovar Typhimurium S21-1 tolC::Kan with GyrA S83F mutation; outline: as §1
Salmonella typhimurium [9] = experiment: Antimicrobial activity against Salmonella enterica serovar Typhimurium S21-2 with GyrA S83F, ParC S80I mutation; outline: as §1
Salmonella typhimurium [10] = experiment: Antimicrobial activity against Salmonella enterica serovar Typhimurium S21-2 gyrA+ with ParC S80I mutation; outline: as §1
Salmonella typhimurium [11] = experiment: Antimicrobial activity against Salmonella enterica serovar Typhimurium S21-2 acrAB::Kan with GyrA S83F, ParC S80I mutation; outline: as §1
Salmonella typhimurium [12] = experiment: Antimicrobial activity against Salmonella enterica serovar Typhimurium S21-2 tolC::Kan with GyrA S83F, ParC S80I mutation; outline: as §1
Salmonella typhimurium [13] = experiment: Antimicrobial activity against Salmonella enterica serovar Typhimurium S21-3 with GyrA S83F, ParC S80I mutation; outline: as §1
Salmonella typhimurium [14] = experiment: Antimicrobial activity against Salmonella enterica serovar Typhimurium S21-3 gyrA+ with ParC S80I mutation; outline: as §1
Salmonella typhimurium [15] = experiment: Antimicrobial activity against Salmonella enterica serovar Typhimurium S21-3 acrAB::Kan with GyrA S83F, ParC S80I mutation; outline: as §1
Salmonella typhimurium [16] = experiment: Antimicrobial activity against Salmonella enterica serovar Typhimurium CHS14 gyrA+ with GyrA D87G mutation; outline: as §1
Salmonella typhimurium [17] = experiment: Antimicrobial activity against Salmonella enterica serovar Typhimurium CHS14 acrAB::Kan with GyrA D87G mutation; outline: as §1
Salmonella typhimurium [18] = experiment: Antimicrobial activity against Salmonella enterica serovar Typhimurium CHS14 tolC::Kan with GyrA D87G mutant; outline: as §1
Salmonella typhimurium [19] = experiment: Antimicrobial activity against Salmonella enterica serovar Typhimurium CHS18 with GyrA S38F mutation; outline: as §1
Salmonella typhimurium [20] = experiment: Antimicrobial activity against Salmonella enterica serovar Typhimurium CHS18 gyrA+ with GyrA S38F mutation; outline: as §1
Salmonella typhimurium [21] = experiment: Antimicrobial activity against Salmonella enterica serovar Typhimurium CHS18 acrAB::Kan with GyrA S38F mutation; outline: as §1
Salmonella typhimurium [22] = experiment: Antimicrobial activity against Salmonella enterica serovar Typhimurium CHS18 tolC::Kan with GyrA S38F mutation; outline: as §1
Salmonella typhimurium [23] = experiment: Antimicrobial activity against Salmonella enterica serovar Typhimurium S21-4 acrAB::Kan with GyrA S83F, ParC S80I mutation; outline: as §1
Salmonella typhimurium [24] = experiment: Antimicrobial activity against Salmonella enterica serovar Typhimurium S21-3 tolC::Kan with GyrA S83F, ParC S80I mutation; outline: as §1
Salmonella typhimurium [25] = experiment: Antimicrobial activity against Salmonella enterica serovar Typhimurium S21-4 with GyrA S83F, ParC S80I mutation; outline: as §1
Salmonella typhimurium [26] = experiment: Antimicrobial activity against Salmonella enterica serovar Typhimurium S21-4 gyrA+ with ParC S80I mutation; outline: as §1
Salmonella typhimurium [27] = experiment: Antimicrobial activity against Salmonella enterica serovar Typhimurium S21-4 tolC::Kan with GyrA S83F, ParC S80I mutation; outline: as §1
Salmonella typhimurium [28] = experiment: Antimicrobial activity against Salmonella enterica serovar Typhimurium CS1 with GyrA S83F, D87N, ParC S80I mutation; outline: as §1
Salmonella typhimurium [29] = experiment: Antimicrobial activity against Salmonella enterica serovar Typhimurium CS1 gyrA+ with GyrA S83F, D87N, ParC S80I mutation; outline: as §1
Salmonella typhimurium [30] = experiment: Antimicrobial activity against Salmonella enterica serovar Typhimurium CS1 acrAB::Kan with GyrA S83F, D87N, ParC S80I mutation; outline: as §1
Salmonella typhimurium [31] = experiment: Antimicrobial activity against Salmonella enterica serovar Typhimurium CS1 tolC::Kan with GyrA S83F, D87N, ParC S80I mutation; outline: as §1
Salmonella typhimurium [32] = experiment: Antimicrobial activity against Salmonella enterica serovar Typhimurium CS3 with GyrA S83F, D87N, ParC S80I mutation; outline: as §1
Salmonella typhimurium [33] = experiment: Antimicrobial activity against Salmonella enterica serovar Typhimurium CS3 gyrA+ with GyrA S83F, D87N, ParC S80I mutation; outline: as §1
Salmonella typhimurium [34] = experiment: Antimicrobial activity against Salmonella enterica serovar Typhimurium CS3 acrAB::Kan with GyrA S83F, D87N, ParC S80I mutation; outline: as §1
Salmonella typhimurium [35] = experiment: Antimicrobial activity against Salmonella enterica serovar Typhimurium CS3 tolC::Kan with GyrA S83F, D87N, parC S80I mutation; outline: as §1
Salmonella typhimurium [36] = experiment: Antimicrobial activity against Salmonella enterica serovar Typhimurium CS9 with GyrA S83F, D87N, ParC S80I mutation; outline: as §1
Salmonella typhimurium [37] = experiment: Antimicrobial activity against Salmonella enterica serovar Typhimurium CS9 gyrA+ with GyrA S83F, D87N, ParC S80I mutation; outline: as §1
Salmonella typhimurium [38] = experiment: Antimicrobial activity against Salmonella enterica serovar Typhimurium CS9 acrAB::Kan with GyrA S83F, D87N, ParC S80I mutation; outline: as §1
Salmonella typhimurium [39] = experiment: Antimicrobial activity against Salmonella enterica serovar Typhimurium CS9 tolC::Kan with GyrA S83F, D87N, ParC S80I mutation; outline: as §1
Salmonella typhimurium [40] = experiment: Antimicrobial activity against Salmonella enterica serovar Typhimurium CHS14 with GyrA D87G mutation; outline: as §1
Salmonella typhimurium [41] = experiment: Antimicrobial activity against Salmonella enterica serovar Typhimurium CHS38 with GyrA D87G mutation; outline: as §1
Salmonella typhimurium [42] = experiment: Antimicrobial activity against Salmonella enterica serovar Typhimurium CHS38 gyrA+ with GyrA D87G mutation; outline: as §1
Salmonella typhimurium [43] = experiment: Antimicrobial activity against Salmonella enterica serovar Typhimurium CHS38 acrAB::Kan with GyrA D87G mutation; outline: as §1
Salmonella typhimurium [44] = experiment: Antimicrobial activity against Salmonella enterica serovar Typhimurium CHS38 tolC::Kan with GyrA D87G mutation; outline: as §1

CO[C@@]1(NC(=O)Cc2cccs2)C(=O)N2C(C(=O)O)=C(COC(N)=O)CS[C@@H]21 [CEFOXITIN]
MIC (Salmonella typhimurium [1]): 4 µg/mL (≈ 9.36 µM) | MIC (Salmonella typhimurium [2]): 4 µg/mL (≈ 9.36 µM) | MIC (Salmonella typhimurium [3]): 1 µg/mL (≈ 2.34 µM) | MIC (Salmonella typhimurium [4]): 1 µg/mL (≈ 2.34 µM) | MIC (Salmonella typhimurium [5]): 2 µg/mL (≈ 4.68 µM) | MIC (Salmonella typhimurium [6]): 2 µg/mL (≈ 4.68 µM) | MIC (Salmonella typhimurium [7]): 1 µg/mL (≈ 2.34 µM) | MIC (Salmonella typhimurium [8]): 1 µg/mL (≈ 2.34 µM) | MIC (Salmonella typhimurium [9]): > 16 µg/mL | MIC (Salmonella typhimurium [10]): > 16 µg/mL | MIC (Salmonella typhimurium [11]): 2 µg/mL (≈ 4.68 µM) | MIC (Salmonella typhimurium [12]): 2 µg/mL (≈ 4.68 µM) | MIC (Salmonella typhimurium [13]): > 16 µg/mL | MIC (Salmonella typhimurium [14]): > 16 µg/mL | MIC (Salmonella typhimurium [15]): 1 µg/mL (≈ 2.34 µM) | MIC (Salmonella typhimurium [16]): 2 µg/mL (≈ 4.68 µM) | MIC (Salmonella typhimurium [17]): 1 µg/mL (≈ 2.34 µM) | MIC (Salmonella typhimurium [18]): 1 µg/mL (≈ 2.34 µM) | MIC (Salmonella typhimurium [19]): 2 µg/mL (≈ 4.68 µM) | MIC (Salmonella typhimurium [20]): 2 µg/mL (≈ 4.68 µM) | MIC (Salmonella typhimurium [21]): 1 µg/mL (≈ 2.34 µM) | MIC (Salmonella typhimurium [22]): 1 µg/mL (≈ 2.34 µM) | MIC (Salmonella typhimurium [23]): 1 µg/mL (≈ 2.34 µM) | MIC (Salmonella typhimurium [24]): 1 µg/mL (≈ 2.34 µM) | MIC (Salmonella typhimurium [25]): > 16 µg/mL | MIC (Salmonella typhimurium [26]): > 16 µg/mL | MIC (Salmonella typhimurium [27]): 2 µg/mL (≈ 4.68 µM) | MIC (Salmonella typhimurium [28]): 1 µg/mL (≈ 2.34 µM) | MIC (Salmonella typhimurium [29]): 2 µg/mL (≈ 4.68 µM) | MIC (Salmonella typhimurium [30]): 1 µg/mL (≈ 2.34 µM) | MIC (Salmonella typhimurium [31]): 1 µg/mL (≈ 2.34 µM) | MIC (Salmonella typhimurium [32]): 1 µg/mL (≈ 2.34 µM) | MIC (Salmonella typhimurium [33]): 2 µg/mL (≈ 4.68 µM) | MIC (Salmonella typhimurium [34]): 1 µg/mL (≈ 2.34 µM) | MIC (Salmonella typhimurium [35]): 1 µg/mL (≈ 2.34 µM) | MIC (Salmonella typhimurium [36]): 1 µg/mL (≈ 2.34 µM) | MIC (Salmonella typhimurium [37]): 2 µg/mL (≈ 4.68 µM) | MIC (Salmonella typhimurium [38]): 1 µg/mL (≈ 2.34 µM) | MIC (Salmonella typhimurium [39]): 1 µg/mL (≈ 2.34 µM) | MIC (Salmonella typhimurium [40]): 4 µg/mL (≈ 9.36 µM) | MIC (Salmonella typhimurium [41]): 4 µg/mL (≈ 9.36 µM) | MIC (Salmonella typhimurium [42]): 4 µg/mL (≈ 9.36 µM) | MIC (Salmonella typhimurium [43]): 0.5 µg/mL (≈ 1.17 µM) | MIC (Salmonella typhimurium [44]): 0.5 µg/mL (≈ 1.17 µM)

Reference: ChEMBL document CHEMBL1142136, “Contribution of target gene mutations and efflux to decreased susceptibility of Salmonella enterica serovar typhimurium to fluoroquinolones and other antimicrobials” (2007)
